Experimental findings from ChEMBL document CHEMBL1158505, “Phenolics from Glycyrrhiza glabra roots and their PPAR-gamma ligand-binding activity” (Bioorg Med Chem, 2010) are described below.

The source made the active and inactive calls. The calls are words filed in the database; no cut-off is given here.

This assay has as its target T1, Peroxisome proliferator-activated receptor gamma (Homo sapiens) (UniProt P37231).
T1 sequence (whole entry): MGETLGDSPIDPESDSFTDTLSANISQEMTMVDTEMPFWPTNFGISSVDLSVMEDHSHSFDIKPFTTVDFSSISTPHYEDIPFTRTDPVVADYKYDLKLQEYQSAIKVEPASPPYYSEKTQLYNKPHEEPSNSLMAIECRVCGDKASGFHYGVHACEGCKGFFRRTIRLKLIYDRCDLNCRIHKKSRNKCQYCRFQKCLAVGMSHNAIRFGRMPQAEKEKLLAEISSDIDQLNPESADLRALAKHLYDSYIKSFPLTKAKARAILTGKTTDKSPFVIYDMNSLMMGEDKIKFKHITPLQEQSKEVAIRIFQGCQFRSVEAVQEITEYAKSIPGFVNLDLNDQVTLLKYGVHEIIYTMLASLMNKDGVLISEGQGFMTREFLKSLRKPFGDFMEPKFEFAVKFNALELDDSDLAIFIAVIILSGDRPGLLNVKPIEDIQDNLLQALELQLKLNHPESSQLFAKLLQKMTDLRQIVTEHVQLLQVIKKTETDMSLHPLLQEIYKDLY
Put plainly: Binding affinity to human recombinant […] expressed in african green monkey CV1 cells coexpressing GAL4-luc reporter by microplate scintillation counter. The format is cell-based. To be noted: CV-1. In outline: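 GAL4-PPAR-γ chimera reporter assay in CV-1 monkey kidney cells seeded at 6 × 10³ cells/well in DMEM with 10% FBS and ascorbic acid, 37 °C, 5% CO2, 24 h. Cells transfected with pM-hPPAR-γ and p4×UASg-tk-luc, then 24 h later given DMEM with 10% charcoal-treated FBS plus sample (2 or 10 μg/mL; final DMSO 0.1%) for 24 h. Luciferase luminescence expressed relative to DMSO control; n = 4.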

On to `CC(C)=CCc1cc([C@@H]2CC(=O)c3ccc4c(c3O2)C=CC(C)(C)O4)ccc1O`, for which the result was Active.
Under `CC1(C)C=Cc2c(ccc3c2OC[C@@H](c2cc(C=O)c(O)cc2O)C3)O1` stands “Active”; under `CC1(C)C=Cc2c(ccc3c2OC[C@H]2c4ccc(O)cc4O[C@@H]32)O1`, “Active”.
Take `CC(C)=CCc1c(O)ccc([C@@H]2COc3c(ccc(O)c3CC=C(C)C)C2)c1O`: the outcome was Active.
Then `COc1cc(O)ccc1/C=C/C(=O)c1ccc(O)cc1`, with “Active”; and `CC(C)=CCc1cc([C@@H]2CC(=O)c3ccc(O)c(CC=C(C)C)c3O2)ccc1O`, with “Active”.
Under `CC(C)=CCc1cc2c(=O)cc(-c3ccc(O)cc3)oc2cc1O` stands “Active”; under `CC(C)=CCc1c(O)cc(O)c2c(=O)c(-c3ccc(O)c(O)c3)coc12`, “Active”; under `CC(C)=CCc1cc([C@H]2Oc3cc(O)ccc3C(=O)[C@@H]2O)ccc1O`, “Active”.
As to `CC1(C)C=Cc2c(ccc3cc(-c4ccc(O)cc4O)c(=O)oc23)O1`, the result was Active.
As to `CC1(C)C=Cc2c(ccc(-c3coc4cc(O)ccc4c3=O)c2O)O1`, the outcome was Active.
Then `COc1ccc([C@@H]2COc3cc(O)ccc3C2)c(O)c1O`, with “Active”.
